Each structure is given as a SMILES string. The source made the active and inactive calls. The calls are words filed in the database; no cut-off is given here.

In one data set the target is T1, Peptidyl-prolyl cis-trans isomerase FKBP5 (Homo sapiens, UniProt Q13451).
T1 sequence (Q13451 whole entry): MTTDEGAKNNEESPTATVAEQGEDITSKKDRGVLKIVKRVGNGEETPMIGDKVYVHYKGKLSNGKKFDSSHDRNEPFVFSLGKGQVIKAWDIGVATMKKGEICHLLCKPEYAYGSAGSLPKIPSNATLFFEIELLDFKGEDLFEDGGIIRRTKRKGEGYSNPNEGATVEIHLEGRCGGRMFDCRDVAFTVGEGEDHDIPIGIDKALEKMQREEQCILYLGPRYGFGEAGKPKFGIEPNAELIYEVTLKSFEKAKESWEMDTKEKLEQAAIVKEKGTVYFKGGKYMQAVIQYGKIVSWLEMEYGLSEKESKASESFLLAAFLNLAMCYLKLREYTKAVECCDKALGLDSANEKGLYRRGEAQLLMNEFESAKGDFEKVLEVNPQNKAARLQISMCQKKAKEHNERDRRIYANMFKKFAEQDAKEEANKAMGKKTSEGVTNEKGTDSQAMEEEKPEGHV
Nature of the data set: Inhibition of human full length N-terminal His-tagged/C-terminal FLAG tagged FKBP51 expressed in Escherichia coli BL21 (DE3) cells incubated for 30 mins by competitive fluorescence polarization assay.
Conditions: not given
The molecule `COc1ccc(CC[C@@H](OC(=O)[C@@H]2CCCCN2C(=O)[C@H]2[C@@H]3CCCC[C@H]3CC[C@@H]2C)c2cccc(OCC(=O)O)c2)cc1OC` gave a Ki of 490 nM.

For `COc1ccc(CC[C@@H](OC(=O)[C@@H]2CCCCN2C(=O)[C@@H]2CCC(=O)[C@@H]3CCC[C@H]32)c2cccc(OCC(=O)O)c2)cc1OC`, the Ki came out at 3100 nM.

`COc1ccc(CCC(OC(=O)C2CCCCN2C(=O)[C@H]2[C@@H]3CCCC[C@H]3C(=O)C[C@@H]2C)c2cccc(OCCN3CCOCC3)c2)cc1OC` (single isomer, unassigned) registered an inhibition constant (Ki) of 330 nM.

`COc1ccc(CCC(OC(=O)C2CCCCN2C(=O)[C@H]2[C@@H]3CCCC[C@H]3C=C[C@@H]2C)c2cccc(OCCN3CCOCC3)c2)cc1OC` (single isomer, unassigned) came in with a Ki of 1900 nM.

`COc1ccc(CC[C@@H](OC(=O)[C@@H]2CCCCN2C(=O)[C@@H]2C[C@H]3OC(C)(C)O[C@H]3[C@@H]3CCCC[C@H]32)c2cccc(OCCN3CCOCC3)c2)cc1OC` showed an inhibition constant Ki of 8200 nM.

`COc1ccc(CC[C@@H](OC(=O)[C@@H]2CCCCN2C(=O)[C@@H]2CCC[C@@H]3CCCC[C@H]32)c2cccc(OCC(=O)O)c2)cc1OC` had an inhibitory constant (Ki) of 810 nM. This Ki lies about 10-fold lower than the previous one.

In turn, `COc1ccc(CC[C@@H](OC(=O)[C@@H]2CCCCN2C(=O)[C@@H]2CCC[C@@H]3CCC[C@H]32)c2cccc(OCC(=O)O)c2)cc1OC` yielded a Ki of 2600 nM.

For `COc1ccc(CC[C@@H](OC(=O)[C@@H]2CCCCN2C(=O)[C@H]2[C@@H]3CCCC[C@H]3C=C[C@@H]2C)c2cccc(OCC(=O)O)c2)cc1OC`, the affinity, expressed as Ki, was 2000 nM.

Turning to `COc1ccc(CCC(OC(=O)C2CCCCN2C(=O)[C@@H]2CC(=O)C[C@@H]3CCCC[C@H]32)c2cccc(OCCN3CCOCC3)c2)cc1OC` (single isomer, unassigned), affinity was put at a Ki of 1300 nM.

As to `COc1ccc(CC[C@@H](OC(=O)[C@@H]2CCCCN2C(=O)[C@@H]2CC=C[C@@H]3CCC[C@H]32)c2cccc(OCC(=O)O)c2)cc1OC`, the affinity, expressed as Ki, was 7800 nM.

Take `COc1ccc(CCC(OC(=O)C2CCCCN2C(=O)[C@@H]2CC=C[C@@H]3CCCC[C@H]32)c2cccc(OCCN3CCOCC3)c2)cc1OC` (single isomer, unassigned): the affinity corresponds to a Ki of 2600 nM.

As to `COc1ccc(CC[C@@H](OC(=O)[C@@H]2CCCCN2C(=O)[C@@H]2CC(=O)C[C@@H]3CCC[C@H]32)c2cccc(OCC(=O)O)c2)cc1OC`, the affinity, expressed as Ki, was 28000 nM. This Ki is about 11-fold higher than that of the molecule before.

`COc1ccc(CCC(OC(=O)C2CCCCN2C(=O)[C@@H]2CCC(=O)[C@@H]3CCCC[C@H]32)c2cccc(OCCN3CCOCC3)c2)cc1OC` (single isomer, unassigned) displayed an inhibitory constant (Ki) of 230 nM.

Regarding `COc1ccc(CC[C@@H](OC(=O)[C@@H]2CCCCN2C(=O)[C@@H]2CC=C[C@@H]3CCCC[C@H]32)c2cccc(OCC(=O)O)c2)cc1OC`, the inhibition constant Ki came to 2400 nM.

The target of a further data set is T2, Peptidyl-prolyl cis-trans isomerase FKBP4 (Homo sapiens, UniProt Q02790).
T2 sequence (Q02790 whole entry): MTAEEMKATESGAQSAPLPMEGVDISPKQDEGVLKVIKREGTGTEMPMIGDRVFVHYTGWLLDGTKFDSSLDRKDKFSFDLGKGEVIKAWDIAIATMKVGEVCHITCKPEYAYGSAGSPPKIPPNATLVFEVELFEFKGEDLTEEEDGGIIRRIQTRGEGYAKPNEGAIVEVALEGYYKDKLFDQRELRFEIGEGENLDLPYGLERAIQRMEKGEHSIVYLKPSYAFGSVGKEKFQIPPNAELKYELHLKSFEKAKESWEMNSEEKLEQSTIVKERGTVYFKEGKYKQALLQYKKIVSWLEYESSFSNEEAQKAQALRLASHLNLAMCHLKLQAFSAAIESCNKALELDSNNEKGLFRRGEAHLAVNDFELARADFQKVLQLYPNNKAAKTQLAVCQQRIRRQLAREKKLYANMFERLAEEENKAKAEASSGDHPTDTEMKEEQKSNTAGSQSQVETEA
Nature of the data set: Inhibition of human full length N-terminal His-tagged/C-terminal FLAG tagged FKBP52 expressed in Escherichia coli BL21 (DE3) cells incubated for 30 mins by competitive fluorescence polarization assay. Conditions: 0.5 h.
In the case of `COc1ccc(CC[C@@H](OC(=O)[C@@H]2CCCCN2C(=O)[C@H]2[C@@H]3CCCC[C@H]3CC[C@@H]2C)c2cccc(OCC(=O)O)c2)cc1OC`, the “inhibition (INH)” value is recorded as “Not Active”.

For the molecule `COc1ccc(CC[C@@H](OC(=O)[C@@H]2CCCCN2C(=O)[C@@H]2CCC(=O)[C@@H]3CCC[C@H]32)c2cccc(OCC(=O)O)c2)cc1OC`, the “inhibition (INH)” value was “Not Active”.

On to `COc1ccc(CCC(OC(=O)C2CCCCN2C(=O)[C@H]2[C@@H]3CCCC[C@H]3C(=O)C[C@@H]2C)c2cccc(OCCN3CCOCC3)c2)cc1OC` (single isomer, unassigned), for which the “inhibition (INH)” value is given as “Not Active”.

Consider `COc1ccc(CCC(OC(=O)C2CCCCN2C(=O)[C@H]2[C@@H]3CCCC[C@H]3C=C[C@@H]2C)c2cccc(OCCN3CCOCC3)c2)cc1OC` (single isomer, unassigned), for which the “inhibition (INH)” value was “Not Active”.

With `COc1ccc(CC[C@@H](OC(=O)[C@@H]2CCCCN2C(=O)[C@@H]2C[C@H]3OC(C)(C)O[C@H]3[C@@H]3CCCC[C@H]32)c2cccc(OCCN3CCOCC3)c2)cc1OC`, the “inhibition (INH)” value is “Not Active”.

`COc1ccc(CC[C@@H](OC(=O)[C@@H]2CCCCN2C(=O)[C@@H]2CCC[C@@H]3CCCC[C@H]32)c2cccc(OCC(=O)O)c2)cc1OC`: the “inhibition (INH)” value is given as “Not Active”.

Regarding `COc1ccc(CC[C@@H](OC(=O)[C@@H]2CCCCN2C(=O)[C@@H]2CCC[C@@H]3CCC[C@H]32)c2cccc(OCC(=O)O)c2)cc1OC`, the “inhibition (INH)” value was “Not Active”.

`COc1ccc(CC[C@@H](OC(=O)[C@@H]2CCCCN2C(=O)[C@H]2[C@@H]3CCCC[C@H]3C=C[C@@H]2C)c2cccc(OCC(=O)O)c2)cc1OC`: the “inhibition (INH)” value is given as “Not Active”.

Turning to `COc1ccc(CCC(OC(=O)C2CCCCN2C(=O)[C@@H]2CC(=O)C[C@@H]3CCCC[C@H]32)c2cccc(OCCN3CCOCC3)c2)cc1OC` (single isomer, unassigned), the “inhibition (INH)” value is “Not Active”.

On to `COc1ccc(CC[C@@H](OC(=O)[C@@H]2CCCCN2C(=O)[C@@H]2CCC(O)[C@@H]3CCCC[C@@H]23)c2cccc(OCCN3CCOCC3)c2)cc1OC` (stereo not given in full), for which the “inhibition (INH)” value is listed as “Not Active”.

For the molecule `COc1ccc(CC[C@@H](OC(=O)[C@@H]2CCCCN2C(=O)[C@@H]2CC=C[C@@H]3CCC[C@H]32)c2cccc(OCC(=O)O)c2)cc1OC`, the “inhibition (INH)” value is “Not Active”.

In the case of `COc1ccc(CCC(OC(=O)C2CCCCN2C(=O)[C@@H]2CC=C[C@@H]3CCCC[C@H]32)c2cccc(OCCN3CCOCC3)c2)cc1OC` (single isomer, unassigned), the “inhibition (INH)” value is listed as “Not Active”.

As to `COc1ccc(CC[C@@H](OC(=O)[C@@H]2CCCCN2C(=O)[C@@H]2CC(=O)C[C@@H]3CCC[C@H]32)c2cccc(OCC(=O)O)c2)cc1OC`, the “inhibition (INH)” value is “Not Active”.

In the case of `COc1ccc(CCC(OC(=O)C2CCCCN2C(=O)[C@@H]2CCC(=O)[C@@H]3CCCC[C@H]32)c2cccc(OCCN3CCOCC3)c2)cc1OC` (single isomer, unassigned), the “inhibition (INH)” value is reported as “Not Active”.

Take `COc1ccc(CC[C@@H](OC(=O)[C@@H]2CCCCN2C(=O)[C@@H]2CC=C[C@@H]3CCCC[C@H]32)c2cccc(OCC(=O)O)c2)cc1OC`: the “inhibition (INH)” value is reported as “Not Active”.

System in another data set: not listed separately
Nature of the data set: Solubility of compound.
Conditions: not given
It is filed as physicochemical.
The molecule `COc1ccc(CC[C@@H](OC(=O)[C@@H]2CCCCN2C(=O)c2cccc3c2CCCC3)c2cccc(OCC(=O)O)c2)cc1OC` returned a solubility of more than 10 µM.

Molecule `COc1ccc(CC[C@@H](OC(=O)[C@@H]2CCCCN2C(=O)c2cccc3ccccc23)c2cccc(OCC(=O)O)c2)cc1OC` came in with a solubility of more than 10 µM.

Regarding `COc1ccc(CC[C@@H](OC(=O)[C@@H]2CCCCN2C(=O)c2cccc3cccnc23)c2cccc(OCC(=O)O)c2)cc1OC`, the solubility was more than 10 µM.

Turning to `COc1ccc(CC[C@@H](OC(=O)[C@@H]2CCCCN2C(=O)c2nccc3ccccc23)c2cccc(OCC(=O)O)c2)cc1OC`, the solubility is more than 10 µM.

With `COc1ccc(CC[C@@H](OC(=O)[C@@H]2CCCCN2C(=O)c2ccnc3ccccc23)c2cccc(OCC(=O)O)c2)cc1OC`, the solubility was more than 10 µM.

In the case of `COc1ccc(CC[C@@H](OC(=O)[C@@H]2CCCCN2C(=O)C2=CCc3ccccc32)c2cccc(OCC(=O)O)c2)cc1OC`, the solubility is more than 10 µM.

Molecule `COc1ccc(CC[C@@H](OC(=O)[C@@H]2CCCCN2C(=O)[C@@H]2CCCc3ccccc32)c2cccc(OCC(=O)O)c2)cc1OC` had a solubility of more than 10 µM.

The target in the next data set is Cytochrome P450 3A4 (Homo sapiens, UniProt P08684). Nature of the data set: Inhibition of CYP3A4 (unknown origin). The format is ADME.
Chain of Cytochrome P450 3A4 (P08684 whole entry): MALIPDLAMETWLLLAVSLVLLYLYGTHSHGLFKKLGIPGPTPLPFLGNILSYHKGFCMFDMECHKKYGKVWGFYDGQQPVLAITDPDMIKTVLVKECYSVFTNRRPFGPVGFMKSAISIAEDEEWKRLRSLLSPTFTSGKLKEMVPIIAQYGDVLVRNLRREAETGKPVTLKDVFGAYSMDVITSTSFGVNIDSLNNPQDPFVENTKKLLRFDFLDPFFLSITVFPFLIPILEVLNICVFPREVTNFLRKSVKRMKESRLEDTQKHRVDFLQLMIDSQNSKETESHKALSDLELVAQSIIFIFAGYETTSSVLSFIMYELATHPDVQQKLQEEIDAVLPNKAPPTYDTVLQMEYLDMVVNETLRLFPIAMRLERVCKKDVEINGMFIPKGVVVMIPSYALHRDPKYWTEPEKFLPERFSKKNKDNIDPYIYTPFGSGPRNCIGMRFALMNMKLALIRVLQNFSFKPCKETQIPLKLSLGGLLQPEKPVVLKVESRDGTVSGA
Conditions: not given
For `COc1ccc(CC[C@@H](OC(=O)[C@@H]2CCCCN2C(=O)[C@@H]2CCC[C@@H]3CCCC[C@H]32)c2cccc(OCC(=O)O)c2)cc1OC`, the half-maximal inhibitory concentration (IC50) is 8400 nM.

The next data set concerns KB. Nature of the data set: Cytotoxicity against human KB/HeLa cells overexpressing FKBP51 assessed as cell death up to 60 uM incubated for 72 hrs by propidium iodide staining based flow cytometry analysis. The format is functional.
Conditions: not given
An outline of the steps: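 KB cells exposed to a range of compound doses for 72 h. 1×10^5 cells washed in PBS, then permeabilized in 0.1% sodium citrate, 0.1% Triton X-100 and 50 µg/mL propidium iodide for 30 min at 4°C in the dark. Nuclear DNA content read by flow cytometry on a log scale with debris gated out by forward scatter; % hypodiploid nuclei taken as dead cells. Four experiments, each in triplicate.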
Turning to `COc1ccc(CC[C@@H](OC(=O)[C@@H]2CCCCN2C(=O)c2cccc3ccccc23)c2cccc(OCC(=O)O)c2)cc1OC`, the outcome was inactive.

Another data set deals with T3, Peptidyl-prolyl cis-trans isomerase FKBP5 (Homo sapiens) (UniProt Q13451).
T3 sequence (whole entry): T1 sequence (Q13451 whole entry)
Nature of the data set: Inhibition of human full length N-terminal His-tagged/C-terminal FLAG tagged FKBP51 expressed in Escherichia coli BL21 (DE3) cells at >=10 uM incubated for 30 mins by competitive fluorescence polarization assay.
Conditions: not given
Regarding `COc1ccc(CC[C@@H](OC(=O)[C@@H]2CCCCN2C(=O)c2cccc3c2CCCC3)c2cccc(OCC(=O)O)c2)cc1OC`, the inhibition entry is “inactive”.

As for `COc1ccc(CC[C@@H](OC(=O)[C@@H]2CCCCN2C(=O)c2cccc3ccccc23)c2cccc(OCC(=O)O)c2)cc1OC`, the inhibition result was “inactive”.

Regarding `COc1ccc(CC[C@@H](OC(=O)[C@@H]2CCCCN2C(=O)c2cccc3cccnc23)c2cccc(OCC(=O)O)c2)cc1OC`, the inhibition result was “inactive”.

With `COc1ccc(CC[C@@H](OC(=O)[C@@H]2CCCCN2C(=O)c2nccc3ccccc23)c2cccc(OCC(=O)O)c2)cc1OC`, the inhibition result is “inactive”.

For `COc1ccc(CC[C@@H](OC(=O)[C@@H]2CCCCN2C(=O)c2ccnc3ccccc23)c2cccc(OCC(=O)O)c2)cc1OC`, the inhibition result is “inactive”.

Take `COc1ccc(CC[C@@H](OC(=O)[C@@H]2CCCCN2C(=O)C2=CCc3ccccc32)c2cccc(OCC(=O)O)c2)cc1OC`: the inhibition entry was “inactive”.

With `COc1ccc(CC[C@@H](OC(=O)[C@@H]2CCCCN2C(=O)[C@@H]2CCCc3ccccc32)c2cccc(OCC(=O)O)c2)cc1OC`, the inhibition entry was “inactive”.
